Test results from ChEMBL document CHEMBL2146398, “Novel interleukin-5 inhibitors based on hydroxyethylaminomethyl-4H-chromen-4-one scaffold” (Bioorg Med Chem, 2012).

Biological target: T1, Interleukin-5 (Mus musculus) (UniProt P04401)
T1 sequence (whole entry): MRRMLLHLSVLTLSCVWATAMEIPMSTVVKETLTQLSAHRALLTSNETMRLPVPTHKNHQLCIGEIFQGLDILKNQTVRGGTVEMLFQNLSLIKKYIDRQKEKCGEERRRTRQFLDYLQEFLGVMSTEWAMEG
Assay: Inhibition of IL-5 in mouse Y16 cells at 30 uM after 48 hrs by WST1 assay
Format: cell-based
Summary of the method: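 IL-5-dependent pro-B Y16 cells cultured 48 h with 3 units/mL mIL-5, with or without test sample. Proliferation read as cell metabolism by WST-1 reduction. […] Values are means of three independent experiments.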

SMILES | inhibition [%]
O=c1c(CN(CCO)Cc2ccncc2)coc2cccc(OCC3CCCCC3)c12 | 94
CC(C)N(CCO)Cc1coc2cccc(OCC3CCCCC3)c2c1=O | 90.2
Cc1ccc(CN(CCO)Cc2coc3cccc(OCC4CCCCC4)c3c2=O)cc1 | 94.3
O=c1c(CN(CCO)Cc2ccc(O)cc2)coc2cccc(OCC3CCCCC3)c12 | 93.7
COc1ccc(CN(CCO)Cc2coc3cccc(OCC4CCCCC4)c3c2=O)cc1 | 94.1
O=c1c(CN(CCO)c2ccccc2)coc2cccc(OCC3CCCCC3)c12 | 94.4
O=c1c(CN(CCO)Cc2ccccc2)coc2cccc(OCC3CCCCC3)c12 | 94.8
O=c1c(CN(CCO)Cc2ccc(Cl)cc2)coc2cccc(OCC3CCCCC3)c12 | 93.4

Other lines, results leading:

inhibition [%] | SMILES
94.5 | O=c1c(CN(CCO)C2CCCCC2)coc2cccc(OCC3CCCCC3)c12
93.7 | CCCN(CCO)Cc1coc2cccc(OCC3CCCCC3)c2c1=O
79.2 | CCN(CCO)Cc1coc2cccc(OCC3CCCCC3)c2c1=O
56 | CN(CCO)Cc1coc2cccc(OCC3CCCCC3)c2c1=O
94 | CCCCN(CCO)Cc1coc2cccc(OCC3CCCCC3)c2c1=O
94.7 | O=c1c(CN(CCO)CC2CCCCC2)coc2cccc(OCC3CCCCC3)c12
